Experimental data as given in ChEMBL document CHEMBL3877250, “Design, synthesis, and biological evaluation of (2E)-(2-oxo-1, 2-dihydro-3H-indol-3-ylidene)acetate derivatives as anti-proliferative agents through ROS-induced cell apoptosis” (Eur J Med Chem, 2016).
Activity calls are given as the source filed them. The rule behind the calls is not given here.

Key:
[1] = system: HCT-116; test: Induction of apoptosis in human HCT116 cells assessed as late apoptotic cells at 1 uM after 48 hrs by Annexin V-FITC/propidium iodide staining based flow cytometry (reference value: 6.7%); assay type: functional
[2] = system: HCT-116; test: Induction of apoptosis in human HCT116 cells assessed as early apoptotic cells at 0.1 uM after 48 hrs by Annexin V-FITC/propidium iodide staining based flow cytometry (reference value: 3.8%); assay type: functional
Method in brief: (§1)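 HCT116 seeded at 2×10^5 cells/well, cultured 6 h, then treated 48 h at 0.1, 0.5, 1, 4, 8 or 16 µM; DMSO (0.1%) served as vehicle. Cells washed twice in cold PBS, resuspended in binding buffer with FITC Annexin V and PI for 15 min at RT in the dark, diluted, and run on flow cytometry within 1 h.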

[3] = Cell cycle arrest in human HCT116 cells assessed as G2/M phase accumulation at 3 uM after 48 hrs by Annexin V-FITC/propidium iodide staining based flow cytometry (reference value: 25.3%); assay type: functional; details: HCT-116
[4] = system: HCT-116; test: Induction of apoptosis in human HCT116 cells assessed as increase in Bax protein level after 9 hrs by Western blot method; assay type: functional, cell-based
Method in brief: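 HCT116 cells plated at 4 × 10⁵ cells/well in six-well plates. Incubated with or without compound for 9 h, then proteins extracted. Lysates resolved by 12% SDS-PAGE and immunoblotted with anti-Bax and anti-Bcl-2 antibodies.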

[5] = Cell cycle arrest in human HCT116 cells assessed as sub-G1 phase accumulation at 1 uM after 48 hrs by Annexin V-FITC/propidium iodide staining based flow cytometry (reference value: 4.36%); assay type: functional; details: HCT-116
[6] = Cell cycle arrest in human HCT116 cells assessed as S phase accumulation at 4 uM after 48 hrs by Annexin V-FITC/propidium iodide staining based flow cytometry (reference value: 28.43%); assay type: functional; details: HCT-116
[7] = system: HCT-116; test: Induction of apoptosis in human HCT116 cells assessed as early apoptotic cells at 8 uM after 48 hrs by Annexin V-FITC/propidium iodide staining based flow cytometry (reference value: 3.8%); assay type: functional
[8] = system: HCT-116; test: Induction of apoptosis in human HCT116 cells after 48 hrs by Annexin V-FITC/propidium iodide staining based flow cytometry; assay type: functional, cell-based; method in brief: as §1
[9] = system: HCT-116; test: Induction of apoptosis in human HCT116 cells assessed as early apoptotic cells at 0.5 uM after 48 hrs by Annexin V-FITC/propidium iodide staining based flow cytometry (reference value: 3.8%); assay type: functional; method in brief: as §1
[10] = Cell cycle arrest in human HCT116 cells assessed as S phase accumulation at 1 uM after 48 hrs by Annexin V-FITC/propidium iodide staining based flow cytometry (reference value: 28.43%); assay type: functional; details: HCT-116
[11] = Cytotoxicity against human HepG2 cells after 72 hrs by CCK-8 assay; assay type: functional, cell-based; details: HepG2, 72 h
Method in brief: (§2)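 Cells kept in RPMI 1640 with 10% heat-inactivated fetal calf serum and 1% streptomycin/penicillin at 37 °C, 5% CO2. After compound exposure, CCK-8 was added and cells were incubated 4 h at 37 °C, then absorbance was read at 450 nm. Viability is relative to untreated cells (100%). IC50 comes from nonlinear regression, mean of three separate determinations. Single-concentration screen at 20 µM.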

[12] = Cell cycle arrest in human HCT116 cells assessed as G1 phase accumulation at 3 uM after 48 hrs by Annexin V-FITC/propidium iodide staining based flow cytometry (reference value: 40.83%); assay type: functional; details: HCT-116
[13] = system: HCT-116; test: Inhibition of TrxR in human HCT116 cells after 3 hrs by DTNB assay; assay type: cell-based
Method in brief: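 HCT116 cells plated at 4 × 10⁵ cells/well in six-well plates and incubated with or without compound for 3 h. Total protein extracted and quantified. Cellular TrxR activity measured by a DTNB-based kit with absorbance read at 412 nm.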

[14] = system: HCT-116; test: Induction of apoptosis in human HCT116 cells assessed as necrotic cells at 1 uM after 48 hrs by Annexin V-FITC/propidium iodide staining based flow cytometry (reference value: 0.8%); assay type: functional
[15] = Cytotoxicity against human SW480 cells assessed as growth inhibition at 20 uM after 72 hrs by CCK-8 assay; assay type: functional; details: SW480, 72 h, read-out: GI; method in brief: as §2
[16] = Cytotoxicity against human SW480 cells after 72 hrs by CCK-8 assay; assay type: functional, cell-based; details: SW480, 72 h; method in brief: as §2
[17] = system: HCT-116; test: Induction of apoptosis in human HCT116 cells assessed as late apoptotic cells at 16 uM after 48 hrs by Annexin V-FITC/propidium iodide staining based flow cytometry (reference value: 6.7%); assay type: functional
[18] = Cell cycle arrest in human HCT116 cells assessed as S phase accumulation at 0.1 uM after 48 hrs by Annexin V-FITC/propidium iodide staining based flow cytometry (reference value: 28.43%); assay type: functional; details: HCT-116
[19] = Cell cycle arrest in human HCT116 cells assessed as sub-G1 phase accumulation at 2 uM after 48 hrs by Annexin V-FITC/propidium iodide staining based flow cytometry (reference value: 4.36%); assay type: functional; details: HCT-116
[20] = Cytotoxicity against human L02 cells; assay type: toxicity, cell-based
[21] = Cell cycle arrest in human HCT116 cells assessed as sub-G1 phase accumulation at 0.5 uM after 48 hrs by Annexin V-FITC/propidium iodide staining based flow cytometry (reference value: 4.36%); assay type: functional; details: HCT-116
[22] = system: HCT-116; test: Induction of apoptosis in human HCT116 cells assessed as early apoptotic cells at 4 uM after 48 hrs by Annexin V-FITC/propidium iodide staining based flow cytometry (reference value: 3.8%); assay type: functional; method in brief: as §1
[23] = Cytotoxicity against human MDA-MB-231 cells after 72 hrs by CCK-8 assay; assay type: functional, cell-based; details: MDA-MB-231, 72 h; method in brief: as §2
[24] = system: HCT-116; test: Induction of apoptosis in human HCT116 cells assessed as activation of cleaved caspases 3 after 9 hrs by Western blot method; assay type: functional, cell-based
Method in brief: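 HCT116 plated at 4×10^5 cells/well and incubated with or without compound for 9 h. Protein then extracted and run on 12% SDS-PAGE western blot probed with anti-cleaved caspase 3, anti-caspase 3, anti-Bax and anti-Bcl-2.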

[25] = Cytotoxicity against human OVCAR3 cells assessed as growth inhibition at 20 uM after 72 hrs by CCK-8 assay; assay type: functional; details: OVCAR-3, 72 h, read-out: GI; method in brief: as §2
[26] = system: HCT-116; test: Induction of apoptosis in human HCT116 cells assessed as early apoptotic cells at 16 uM after 48 hrs by Annexin V-FITC/propidium iodide staining based flow cytometry (reference value: 3.8%); assay type: functional; method in brief: as §1
[27] = system: HCT-116; test: Induction of apoptosis in human HCT116 cells assessed as live cells at 16 uM after 48 hrs by Annexin V-FITC/propidium iodide staining based flow cytometry (reference value: 88.7%); assay type: functional
[28] = system: HCT-116; test: Induction of apoptosis in human HCT116 cells assessed as live cells at 4 uM after 48 hrs by Annexin V-FITC/propidium iodide staining based flow cytometry (reference value: 88.7%); assay type: functional
[29] = Cell cycle arrest in human HCT116 cells assessed as G2/M phase accumulation at 1 uM after 48 hrs by Annexin V-FITC/propidium iodide staining based flow cytometry (reference value: 25.3%); assay type: functional; details: HCT-116
[30] = system: HCT-116; test: Induction of apoptosis in human HCT116 cells assessed as increase in intracellular reactive oxygen species at 2 to 3 hrs by DCFH-DA probe-based flow cytometry; assay type: functional, cell-based
[31] = system: HCT-116; test: Induction of apoptosis in human HCT116 cells assessed as late apoptotic cells at 4 uM after 48 hrs by Annexin V-FITC/propidium iodide staining based flow cytometry (reference value: 6.7%); assay type: functional

With CC(C)(C)OC(=O)/C=C1/C(=O)Nc2ccccc21 as the compound, how does the Activity [1] read?
The Activity was 9.1%.

And the Activity [2]?
Its Activity is 3.2%.

And the Activity [3]?
The Activity was 22.6%.

What about the Activity [4] of the same compound?
Its Activity is “Active”.

What about the Activity [5] of the same compound?
Its Activity is 1.06%.

What about the Activity [6] of the same compound?
The Activity was 22.8%.

What about the Activity [7] of the same compound?
Its Activity is 7.1%.

What about the Activity [8] of the same compound?
The Activity was “Dose-dependent effect”.

And the Activity [9]?
The Activity was 2.9%.

And the Activity [10]?
Its Activity is 34.3%.

What about the IC50 [11] of the same compound?
Its IC50 is 4.64 µM.

What about the Activity [12] of the same compound?
Its Activity is 35.6%.

What about the inhibition [13] of the same compound?
Its inhibition is “Dose-dependent effect”.

What about the Activity [14] of the same compound?
Its Activity is 1.3%.

And the inhibition of growth at 20 µM [15]?
The inhibition of growth at 20 µM was 78.1%.

What about the IC50 [16] of the same compound?
Its IC50 is 5.68 µM.

What about the Activity [17] of the same compound?
Its Activity is 69.1%.

What about the Activity [18] of the same compound?
Its Activity is 32.9%.

And the Activity [19]?
The Activity was 3.42%.

What about the IC50 [20] of the same compound?
Its IC50 is 6.21 µM.

And the Activity [21]?
Its Activity is 0.25%.

And the Activity [22]?
The Activity was 3.6%.

What about the IC50 [23] of the same compound?
Its IC50 is 2520 nM.

And the Activity [24]?
The Activity was “Active”.

What about the inhibition of growth at 20 µM [25] of the same compound?
Its inhibition of growth at 20 µM is 59.6%.

What about the Activity [26] of the same compound?
The Activity was 2.7%.

And the Activity [27]?
Its Activity is 26.1%.

What about the Activity [28] of the same compound?
Its Activity is 89.1%.

What about the Activity [29] of the same compound?
Its Activity is 33.1%.

And the Activity [30]?
The Activity was “Dose-dependent effect”.

What about the Activity [31] of the same compound?
The Activity was 6.6%.
